Broadly, the EC50 is the concentration giving half of the maximal effect.

What all share (type): functional
Assay [1] can be described thus: Antioxidant activity assessed as DPPH radical scavenging activity incubated for 30 mins by UV/visible spectrophotometric analysis. The essentials:
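Test samples in MeOH at 1.875−120 μg/mL reacted with DPPH in MeOH (negative control DPPH 0.1 mM). Absorbance read at 517 nm; scavenging % computed against the DPPH-only control, correcting for sample absorbance without DPPH. EC50 is the concentration giving 50% scavenging. Independent repeats at least three times, reported as mean ± standard deviation.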

The nature of assay [2]: Antioxidant activity assessed as hydroxyl radical scavenging activity incubated for 10 mins in presence of salicylic acid. In a few lines:
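Modified Smirnoff method. Equal volumes of sample in MeOH, FeSO4 (6 mM) and ethanolic salicylic acid (6 mM), then H2O2 (6 mM), giving final sample levels of 0.2−1 mg/mL. Held 10 min at room temperature, then read at 510 nm. Scavenging % uses blanks with and without H2O2 against the negative control. EC50 taken at 50% scavenging. Repeated at least three times, mean ± standard deviation.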

Assay [3] can be described thus: Antioxidant activity assessed as superoxide anion radical scavenging activity incubated for 20 mins measured every 30 secs for 5 mins in presence of pyrogallol.

With `CCC(=O)O[C@@H]1Cc2cc3c(c(O)c2-c2c(O)c4c(c(OC)c21)C(=O)c1c(O)cccc1C4=O)C(=O)O[C@H](C)C3`, the EC50 in assay [1] worked out at 30 µM; in assay [2] it was 831 µM; in assay [3], 754 µM.

Consider `COc1c2c(c(O)c3c1[C@H](O)Cc1cc4c(c(O)c1-3)C(=O)O[C@H](C)C4)C(=O)c1cccc(O)c1C2=O`, for which the 50% effective concentration (EC50) came out at 21 µM in assay [1], 723 µM in assay [2] and 589 µM in assay [3].

In the case of `COc1c2c(c(O)c3c1C(=O)c1c(O)cccc1C3=O)-c1c(cc3c(c1O)C(=O)OC(C)(O)C3)CC2` (centres undefined), the results for the EC50 in assay [1], in assay [2] and in assay [3] were 2.9 µM, 619 µM and 83 µM, respectively.

As for `CC(C)(C)c1cc(O)ccc1O` [E319], the EC50 amounted to 10 µM in assay [1], 1920 µM in assay [2] and 482 µM in assay [3].

In the case of `COc1c2c(c(O)c3c1[C@H](O)Cc1cc(CC(C)=O)c(C(=O)O)c(O)c1-3)C(=O)c1cccc(O)c1C2=O`, the results for the EC50 in assay [1], in assay [2] and in assay [3] were 25 µM, 840 µM and 681 µM, respectively.

As for `COc1c2c(c(O)c3c1C(=O)c1c(O)cccc1C3=O)-c1c(cc3c(c1O)C(=O)O[C@H](C)C3)CC2`, the EC50 in assay [1] amounted to 42 µM; in assay [2] it was 1530 µM; in assay [3], 1100 µM.

Regarding `COc1c2c(c(O)c3c1C(=O)c1c(O)cccc1C3=O)-c1c(cc3c(c1O)C(=O)OC(C)(OC)C3)CC2` (centres undefined), the results for the EC50 in assay [1], in assay [2] and in assay [3] were 2.7 µM, 519 µM and 139 µM, respectively.

On to `COc1c2c(c(O)c3c1[C@H](OC(=O)C(C)C)Cc1cc4c(c(O)c1-3)C(=O)O[C@H](C)C4)C(=O)c1cccc(O)c1C2=O`, for which the EC50 in assay [1] turned out to be 30 µM; in assay [2], 804 µM; in assay [3], 746 µM.

These data come from ChEMBL document CHEMBL4196182, “Hexaricins, Pradimicin-like Polyketides from a Marine Sediment-Derived Streptosporangium sp. and Their Antioxidant Effects” (J Nat Prod, 2018).
